Measurements published in ChEMBL document CHEMBL4393740, “Preparation and biological evaluation of soluble tetrapeptide epoxyketone proteasome inhibitors” (Bioorg Med Chem, 2019).

How the values were obtained:
[1] = target: T1, Proteasome Macropain subunit MB1 (Homo sapiens, UniProt P28074); experiment: Inhibition of human chymotrypsin-like activity of 20S proteasome using Suc-LLVY-AMC as substrate pre-incubated for 10 mins followed by substrate addition and measured after 1 hr by spectrofluorimetry
T1 sequence (P28074 whole entry): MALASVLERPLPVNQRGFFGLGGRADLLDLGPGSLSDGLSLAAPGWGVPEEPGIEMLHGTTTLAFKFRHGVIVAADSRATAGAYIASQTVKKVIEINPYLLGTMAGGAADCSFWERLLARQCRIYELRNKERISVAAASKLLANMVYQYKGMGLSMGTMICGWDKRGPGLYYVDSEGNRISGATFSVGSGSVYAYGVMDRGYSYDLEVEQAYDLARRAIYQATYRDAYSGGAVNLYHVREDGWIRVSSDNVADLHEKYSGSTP

[2] = tested on: RPMI-8226; experiment: Cytotoxicity against human RPMI8226 cells assessed as cell viability measured after 72 hrs by celltiter96 aqueous cell proliferation assay; type: functional, cell-based; conditions: RPMI-8226, 72 h
Outline: (§1)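 Suspension cells in log phase plated at 5000 (RPMI8226) or 10000 (U266B1) cells per well. Viability read after 72 h by MTS-type CellTiter 96 AQueous One assay on a plate reader. IC50 reported, three repeats.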

[3] = tested on: U-266; experiment: Cytotoxicity against human U266B1 cells assessed as cell viability measured after 72 hrs by celltiter96 aqueous cell proliferation assay; type: functional, cell-based; conditions: U-266, 72 h; outline: as §1
[4] = Half life in rat liver microsomes at 1 uM pre-incubated for 5 mins followed by NADP+ addition and measured up to 20 mins by LC-MS analysis; type: ADME, Microsome
[5] = Half life in monkey liver microsomes at 1 uM pre-incubated for 5 mins followed by NADP+ addition and measured up to 20 mins by LC-MS analysis; type: ADME, Macaca mulatta, Microsome; conditions: rhesus monkey
[6] = Half life in BALB/c mouse liver microsomes at 1 uM pre-incubated for 5 mins followed by NADP+ addition and measured up to 20 mins by LC-MS analysis; type: ADME, Microsome
Outline: (§2)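 Mixture held 1 µM compound, 0.5 mg/mL microsomal protein (in-house pooled Balb/c mouse or pooled human), 100 mM Tris-HCl pH 7.4, and an NADPH-generating system (5 mM isocitric acid, 0.2 U/mL isocitric dehydrogenase, 5 mM MgCl2, 1 mM NADP+). Preincubated 5 min at 37 °C, started with NADP+, sampled at 0, 5, 10, 20 min. Quenched with cold acetonitrile containing 1 µM phenytoin internal standard. Compound loss measured by LC-MS/MS. Controls omitted NADPH and/or microsomes.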

[7] = Half life in dog liver microsomes at 1 uM pre-incubated for 5 mins followed by NADP+ addition and measured up to 20 mins by LC-MS analysis; type: ADME, Canis lupus familiaris, Microsome
[8] = Half life in human liver microsomes at 1 uM pre-incubated for 5 mins followed by NADP+ addition and measured up to 20 mins by LC-MS analysis; type: ADME, Microsome; outline: as §2
[9] = Intrinsic clearance in rat liver microsomes at 1 uM pre-incubated for 5 mins followed by NADP+ addition and measured up to 20 mins by LC-MS analysis; type: ADME, Microsome; conditions: read-out: CLH
[10] = Intrinsic clearance in BALB/c mouse liver microsomes at 1 uM pre-incubated for 5 mins followed by NADP+ addition and measured up to 20 mins by LC-MS analysis; type: ADME, Microsome; conditions: read-out: CLH; outline: as §2
[11] = Intrinsic clearance in dog liver microsomes at 1 uM pre-incubated for 5 mins followed by NADP+ addition and measured up to 20 mins by LC-MS analysis; type: ADME, Canis lupus familiaris, Microsome; conditions: read-out: CLH
[12] = Intrinsic clearance in monkey liver microsomes at 1 uM pre-incubated for 5 min followed by NADP+ addition and measured up to 20 mins by LC-MS analysis; type: ADME, Macaca mulatta, Microsome; conditions: rhesus monkey, read-out: CLH
[13] = Intrinsic clearance in human liver microsomes at 1 uM pre-incubated for 5 min followed by NADP+ addition and measured up to 20 mins by LC-MS analysis; type: ADME, Microsome; conditions: read-out: CLH; outline: as §2
[14] = tested on: ARH-77; experiment: Antitumour activity against human ARH77 cells xenografted in nude mouse assessed as tumor growth at 5mg/kg, iv dosed at day 1 ,4, 8 ,11, 15 and 18 for 3 weeks and measured every 2 days by caliper method relative to control; type: functional
Outline: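 Nude mice given subcutaneous 1 × 10^7 ARH77 cells. Randomized at mean tumour 100-150 mm3 into treatment and control groups, n = 5. Dosed i.v. 5 mg/kg on days 1, 4, 8, 11, 15 and 18 for 3 weeks. Tumours sized by caliper, V = length×width²/2, RTV = Vt/V0. T/C% = mean RTV treated / mean RTV control × 100.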

[15] = target: Voltage-gated inwardly rectifying potassium channel KCNH2 (Homo sapiens, UniProt Q12809); experiment: Inhibition of human ERG in HEK293 cells assessed as effect on QT interval; type: cell-based
Sequence of Voltage-gated inwardly rectifying potassium channel KCNH2 (Q12809 whole entry): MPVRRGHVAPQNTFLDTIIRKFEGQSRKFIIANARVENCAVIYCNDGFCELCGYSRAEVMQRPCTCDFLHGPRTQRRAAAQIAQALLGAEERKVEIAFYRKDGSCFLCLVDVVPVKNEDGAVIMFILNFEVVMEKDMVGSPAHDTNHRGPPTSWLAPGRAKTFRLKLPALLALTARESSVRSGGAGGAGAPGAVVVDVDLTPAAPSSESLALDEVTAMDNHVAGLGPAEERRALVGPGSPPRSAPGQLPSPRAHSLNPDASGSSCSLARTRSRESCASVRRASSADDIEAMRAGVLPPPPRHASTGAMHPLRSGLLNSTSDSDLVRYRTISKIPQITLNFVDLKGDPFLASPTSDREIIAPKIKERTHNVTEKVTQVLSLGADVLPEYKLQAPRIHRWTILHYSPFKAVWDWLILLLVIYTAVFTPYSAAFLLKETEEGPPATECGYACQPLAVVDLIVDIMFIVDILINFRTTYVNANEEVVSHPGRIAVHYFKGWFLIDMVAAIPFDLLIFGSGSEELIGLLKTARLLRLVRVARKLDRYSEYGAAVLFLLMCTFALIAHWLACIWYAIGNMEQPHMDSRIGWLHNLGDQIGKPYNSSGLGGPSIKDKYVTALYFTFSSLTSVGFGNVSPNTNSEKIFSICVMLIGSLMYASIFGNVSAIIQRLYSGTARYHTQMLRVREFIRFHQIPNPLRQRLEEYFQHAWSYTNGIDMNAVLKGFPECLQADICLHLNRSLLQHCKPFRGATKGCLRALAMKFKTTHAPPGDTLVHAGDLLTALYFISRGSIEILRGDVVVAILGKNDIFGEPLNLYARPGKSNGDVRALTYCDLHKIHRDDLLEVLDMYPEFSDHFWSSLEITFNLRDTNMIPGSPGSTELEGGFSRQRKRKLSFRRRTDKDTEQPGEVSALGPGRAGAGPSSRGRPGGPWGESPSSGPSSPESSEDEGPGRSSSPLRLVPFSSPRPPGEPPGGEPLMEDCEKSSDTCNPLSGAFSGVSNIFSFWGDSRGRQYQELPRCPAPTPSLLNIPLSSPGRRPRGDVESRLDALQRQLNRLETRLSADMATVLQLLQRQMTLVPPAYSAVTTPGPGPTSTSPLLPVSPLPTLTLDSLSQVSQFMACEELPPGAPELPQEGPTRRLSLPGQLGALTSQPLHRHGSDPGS

CC[C@H](NC(=O)[C@H](CC(C)C)NC(=O)[C@H](CCc1ccccc1)NC(=O)CN1CCOCC1)C(=O)N[C@@H](CC(C)C)C(=O)[C@@]1(C)CO1
IC50 ([1]; read-out: IC50): 98.2 nM

Cc1cc(C(=O)N[C@@H](CC(C)C)C(=O)N[C@@H](CC(C)C)C(=O)N[C@@H](Cc2ccccc2)C(=O)N[C@@H](CC(C)C)C(=O)[C@@]2(C)CO2)no1
IC50 ([1]; read-out: IC50): 41.5 nM

CC(C)C[C@H](NC(=O)[C@H](Cc1cc2ccccc2s1)NC(=O)CN1CCOCC1)C(=O)N[C@@H](Cc1ccccc1)C(=O)N[C@@H](CC(C)C)C(=O)[C@@]1(C)CO1
IC50 ([1]; read-out: IC50): 34.1 nM
IC50 [2]: 53.8 nM
IC50 [3]: 33.2 nM

CC(C)C[C@H](NC(=O)[C@H](Cc1ccsc1)NC(=O)CN1CCOCC1)C(=O)N[C@@H](Cc1ccccc1)C(=O)N[C@@H](CC(C)C)C(=O)[C@@]1(C)CO1
IC50 ([1]; read-out: IC50): 44.9 nM
IC50 [2]: 34.6 nM
IC50 [3]: 23.8 nM

Cc1cc(C(=O)N[C@@H](CCc2ccccc2)C(=O)N[C@@H](Cc2cscn2)C(=O)N[C@@H](Cc2ccccc2)C(=O)N[C@@H](CC(C)C)C(=O)[C@@]2(C)CO2)no1
IC50 [1]: Not Active

Cc1cc(C(=O)N[C@@H](Cc2cscn2)C(=O)N[C@@H](CC(C)C)C(=O)N[C@@H](Cc2ccccc2)C(=O)N[C@@H](CC(C)C)C(=O)[C@@]2(C)CO2)no1
IC50 ([1]; read-out: IC50): 20.6 nM

Cc1cc(C(=O)N[C@@H](CCc2ccccc2)C(=O)N[C@@H](CC2CCCC2)C(=O)N[C@@H](Cc2ccccc2)C(=O)N[C@@H](CC(C)C)C(=O)[C@@]2(C)CO2)no1
IC50 ([1]; read-out: IC50): 36.6 nM

CC(C)C[C@H](NC(=O)[C@H](CCc1ccccc1)NC(=O)CN1CCOCC1)C(=O)N[C@@H](Cc1ccccc1)C(=O)N[C@@H](Cc1ccccc1)C(=O)[C@@]1(C)CO1
IC50 ([1]; read-out: IC50): 140 nM

COC[C@H](NC(=O)c1cc(C)on1)C(=O)N[C@@H](CC(C)C)C(=O)N[C@@H](Cc1ccccc1)C(=O)N[C@@H](CC(C)C)C(=O)[C@@]1(C)CO1
IC50 ([1]; read-out: IC50): 30.6 nM

Cc1cc(C(=O)N[C@@H](CCc2ccccc2)C(=O)N[C@@H](Cc2ccccn2)C(=O)N[C@@H](Cc2ccccc2)C(=O)N[C@@H](CC(C)C)C(=O)[C@@]2(C)CO2)no1
IC50 [1]: Not Active

CC[C@H](NC(=O)[C@H](Cc1ccccc1)NC(=O)[C@H](CC(C)C)NC(=O)[C@H](CCc1ccccc1)NC(=O)CN1CCOCC1)C(=O)[C@@]1(C)CO1
IC50 ([1]; read-out: IC50): 77.1 nM

CCCC[C@H](NC(=O)[C@H](CC(C)C)NC(=O)[C@H](CCc1ccccc1)NC(=O)CN1CCOCC1)C(=O)N[C@@H](CC(C)C)C(=O)[C@@]1(C)CO1
IC50 ([1]; read-out: IC50): 162 nM

CC(C)C[C@H](NC(=O)[C@H](Cc1cscn1)NC(=O)CO)C(=O)N[C@@H](Cc1ccccc1)C(=O)N[C@@H](CC(C)C)C(=O)[C@@]1(C)CO1
IC50 ([1]; read-out: IC50): 52.1 nM

Cc1cc(C(=O)N[C@@H](CCc2ccccc2)C(=O)N[C@H](C(=O)N[C@@H](Cc2ccccc2)C(=O)N[C@@H](CC(C)C)C(=O)[C@@]2(C)CO2)C2CC2)no1
IC50 ([1]; read-out: IC50): 32 nM

CC(C)C[C@H](NC(=O)[C@H](CCc1ccccc1)NC(=O)CN1CCOCC1)C(=O)N[C@@H](Cc1ccccc1)C(=O)N[C@@H](CC(C)C)C(=O)[C@@]1(C)CO1 [CARFILZOMIB]
half-life at 1 µM [4]: 37.2 s
half-life at 1 µM [5]: < 60 s
half-life at 1 µM [6]: 20.4 s
half-life at 1 µM [7]: 14.6 s
half-life at 1 µM [8]: 17.2 s
microsomal CLint at 1 µM [9]: 2230 µL/min/mg
microsomal CLint at 1 µM [10]: 4100 µL/min/mg
microsomal CLint at 1 µM [11]: 5670 µL/min/mg
microsomal CLint at 1 µM [12]: > 1390 µL/min/mg
microsomal CLint at 1 µM [13]: 4850 µL/min/mg
T/C [14]: 34.6%
IC50 [2]: 39.1 nM
IC50 [3]: 35.7 nM
IC50 [15]: 92100 nM

COC[C@H](NC(=O)c1cc(C)on1)C(=O)NCC(=O)N[C@@H](Cc1ccccc1)C(=O)N[C@@H](CC(C)C)C(=O)[C@@]1(C)CO1
IC50 [1]: Not Active

CC(C)C[C@H](NC(=O)[C@H](Cc1cscn1)NC(=O)c1cnccn1)C(=O)N[C@@H](Cc1ccccc1)C(=O)N[C@@H](CC(C)C)C(=O)[C@@]1(C)CO1
IC50 ([1]; read-out: IC50): 38.8 nM

CC(C)C[C@H](NC(=O)[C@H](Cc1cscn1)NC(=O)c1cc(Cl)ccc1Cl)C(=O)N[C@@H](Cc1ccccc1)C(=O)N[C@@H](CC(C)C)C(=O)[C@@]1(C)CO1
IC50 ([1]; read-out: IC50): 64.8 nM

Cc1cc(C(=O)N[C@@H](CCc2ccccc2)C(=O)N[C@H](C(=O)N[C@@H](Cc2ccccc2)C(=O)N[C@@H](CC(C)C)C(=O)[C@@]2(C)CO2)[C@@H](C)O)no1
IC50 ([1]; read-out: IC50): 48.3 nM

Cc1cc(C(=O)NCC(=O)N[C@@H](CC(C)C)C(=O)N[C@@H](Cc2ccccc2)C(=O)N[C@@H](CC(C)C)C(=O)[C@@]2(C)CO2)no1
IC50 ([1]; read-out: IC50): 56.5 nM

CC[C@H](NC(=O)[C@H](CCc1ccccc1)NC(=O)c1cc(C)on1)C(=O)N[C@@H](Cc1ccccc1)C(=O)N[C@@H](CC(C)C)C(=O)[C@@]1(C)CO1
IC50 ([1]; read-out: IC50): 36.8 nM
IC50 [2]: 47 nM
IC50 [3]: 45.5 nM

Cc1cc(C(=O)N[C@@H](CCc2ccccc2)C(=O)N[C@H](C(=O)N[C@@H](Cc2ccccc2)C(=O)N[C@@H](CC(C)C)C(=O)[C@@]2(C)CO2)C2CCCCC2)no1
IC50 ([1]; read-out: IC50): 30.8 nM
IC50 [2]: 14.7 nM
IC50 [3]: 23.2 nM

Cc1cc(C(=O)N[C@@H](Cc2cc3ccccc3[nH]2)C(=O)N[C@@H](CC(C)C)C(=O)N[C@@H](Cc2ccccc2)C(=O)N[C@@H](CC(C)C)C(=O)[C@@]2(C)CO2)no1
IC50 ([1]; read-out: IC50): 25.5 nM

Cc1cc(C(=O)N[C@H](C(=O)N[C@@H](CC(C)C)C(=O)N[C@@H](Cc2ccccc2)C(=O)N[C@@H](CC(C)C)C(=O)[C@@]2(C)CO2)C2CC2)no1
IC50 ([1]; read-out: IC50): 43.1 nM

CC(C)C[C@H](NC(=O)[C@H](CCc1ccccc1)NC(=O)CN1CCOCC1)C(=O)N[C@@H](Cc1ccccc1)C(=O)N[C@@H](CCc1ccccc1)C(=O)[C@@]1(C)CO1
IC50 ([1]; read-out: IC50): 729 nM

CC(C)C[C@H](NC(=O)[C@H](CCc1ccccc1)NC(=O)CN1CCOCC1)C(=O)N[C@@H](Cc1cc2ccccc2s1)C(=O)N[C@@H](CC(C)C)C(=O)[C@@]1(C)CO1
IC50 ([1]; read-out: IC50): 37.5 nM
IC50 [2]: 86.6 nM
IC50 [3]: 80.5 nM

Cc1cc(C(=O)N[C@@H](Cc2ccccn2)C(=O)N[C@@H](CC(C)C)C(=O)N[C@@H](Cc2ccccc2)C(=O)N[C@@H](CC(C)C)C(=O)[C@@]2(C)CO2)no1
IC50 ([1]; read-out: IC50): 60.7 nM

CC(C)C[C@H](NC(=O)[C@H](CCc1ccccc1)NC(=O)CN1CCOCC1)C(=O)N[C@@H](Cc1cscn1)C(=O)N[C@@H](CC(C)C)C(=O)[C@@]1(C)CO1
IC50 ([1]; read-out: IC50): 26.8 nM
IC50 [2]: 76.9 nM
IC50 [3]: 56.5 nM

CCCC[C@H](NC(=O)[C@H](Cc1ccccc1)NC(=O)[C@H](CC(C)C)NC(=O)[C@H](CCc1ccccc1)NC(=O)CN1CCOCC1)C(=O)[C@@]1(C)CO1
IC50 ([1]; read-out: IC50): 52.2 nM

CC(C)C[C@H](NC(=O)[C@H](CCc1ccccc1)NC(=O)CN1CCOCC1)C(=O)NCC(=O)N[C@@H](CC(C)C)C(=O)[C@@]1(C)CO1
IC50 [1]: Not Active

COC[C@H](NC(=O)[C@H](CCc1ccccc1)NC(=O)c1cc(C)on1)C(=O)N[C@@H](Cc1ccccc1)C(=O)N[C@@H](CC(C)C)C(=O)[C@@]1(C)CO1
IC50 ([1]; read-out: IC50): 50.9 nM
